Here are results for eleven molecules from ChEMBL document CHEMBL3856290, “Discovery of TAK-272: A Novel, Potent, and Orally Active Renin Inhibitor” (ACS Med Chem Lett, 2016).

Counter-ions that a name gives are not always drawn. Activity calls are given as the source filed them. The calls are words filed in the database; no cut-off is given here. A value given as a limit tells only on which side of the number the result lay.

Data set [1] addresses T1, Renin (Homo sapiens, UniProt P00797).
T1 sequence (P00797 whole entry): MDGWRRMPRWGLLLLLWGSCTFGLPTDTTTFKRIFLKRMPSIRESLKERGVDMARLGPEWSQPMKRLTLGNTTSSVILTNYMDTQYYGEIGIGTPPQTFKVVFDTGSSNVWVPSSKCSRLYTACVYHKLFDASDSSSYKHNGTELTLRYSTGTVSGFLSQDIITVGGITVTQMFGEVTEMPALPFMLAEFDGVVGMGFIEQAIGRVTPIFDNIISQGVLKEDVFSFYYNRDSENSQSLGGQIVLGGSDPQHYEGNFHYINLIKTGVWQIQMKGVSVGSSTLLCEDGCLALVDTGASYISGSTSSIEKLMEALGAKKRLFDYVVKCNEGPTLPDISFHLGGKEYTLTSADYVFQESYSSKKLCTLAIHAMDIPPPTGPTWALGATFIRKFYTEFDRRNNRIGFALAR
As to the kind of experiment: Inhibition of recombinant human preprorenin expressed in human 293F cells using angiotensinogen as substrate preincubated for 10 mins followed by substrate addition measured after 30 mins by ELISA. (An ELISA detects its analyte on a solid surface through an enzyme-linked reagent.)

The target in data set [2] is T1, Renin. Nature of the data set: Inhibition of renin in human plasma by radioimmunoassay. Format: cell-free.
A further data set deals with Cathepsin D (Homo sapiens, UniProt P07339). Nature of the data set: Inhibition of cathepsin D (unknown origin).
For data set [3], the system named is Rattus norvegicus. As to the kind of experiment: Antihypertensive activity in human angiotensinogen and renin double transgenic rat model assessed as reduction in systolic blood pressure at 10 mg/kg, po after 5 hrs by tail-cuff method. Format: functional, organism-based. The method in brief:
(§1)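 Male hAOPEN-hREN double transgenic rats, 5 weeks old. Drugs were dissolved in 0.5% methylcellulose and given orally; vehicle-dosed rats served as controls. Systolic pressure was read by tail-cuff before dosing and at 5 and 24 h after dosing.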

In data set [4] the test system is Rattus norvegicus. As to the kind of experiment: Antihypertensive activity in human angiotensinogen and renin double transgenic rat model assessed as reduction in systolic blood pressure at 10 mg/kg, po after 24 hrs by tail-cuff method. The class given is functional, organism-based. The method in brief: as §1
Data set [5] deals with Rattus norvegicus. As to the kind of experiment: Antihypertensive activity in po dosed human angiotensinogen and renin double transgenic rat model assessed as reduction in systolic blood pressure after 5 to 24 hrs by tail-cuff method. Format: functional, organism-based. The method in brief: as §1
Data set [6] can be described thus: Inhibition of pepsin (unknown origin). Details: species or system Homo sapiens.
Data set [7] concerns Rattus norvegicus. Nature of the data set: Antihypertensive activity in human angiotensinogen and renin double transgenic rat model assessed as reduction in systolic blood pressure at 3 mg/kg, po after 5 hrs by tail-cuff method. Format: functional, organism-based. The method in brief: as §1
Data set [8] is described as follows: Oral bioavailability in non-fasted rat at 1 mg/kg administered through cassette dosing by LC/MS/MS analysis. The class given is ADME, organism-based. The note with it: in vivo. The method in brief:
(§2)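 Cassette dosing to non-fasted rats, either 0.1 mg/kg iv or 1 mg/kg po. Blood was sampled after dosing and spun to plasma. Plasma was deproteinized and centrifuged, and compound levels in the supernatant were measured by LC/MS/MS.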

A short description of data set [9]: Plasma clearance in non-fasted rat at 0.1 mg/kg, iv or 1 mg/kg, po administered through cassette dosing by LC/MS/MS analysis. The class given is ADME, organism-based. The note with it: in vivo. In outline: as §2
The subject of data set [10] is Rattus norvegicus. Nature of the data set: Antihypertensive activity in human angiotensinogen and renin double transgenic rat model assessed as reduction in systolic blood pressure at 75 mg/kg, po after 5 hrs by tail-cuff method. The class given is functional, organism-based. The method in brief:
as §1

Data set [11] deals with Rattus norvegicus. As to the kind of experiment: Antihypertensive activity in human angiotensinogen and renin double transgenic rat model assessed as reduction in systolic blood pressure at 75 mg/kg, po after 24 hrs by tail-cuff method. The class given is functional, organism-based. The method in brief: as §1
Data set [12] is described as follows: AUC in non-fasted rat at 1 mg/kg, po administered through cassette dosing by LC/MS/MS analysis. The conditions noted are these: in vivo. Format: ADME, organism-based. In outline:
as §2

Chain of Cathepsin D (P07339 65-162 limits assumed): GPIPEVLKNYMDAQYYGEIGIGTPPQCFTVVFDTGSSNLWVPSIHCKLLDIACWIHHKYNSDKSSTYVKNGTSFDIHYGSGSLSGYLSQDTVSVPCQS
Chain of Cathepsin D (P07339 169-412 limits assumed): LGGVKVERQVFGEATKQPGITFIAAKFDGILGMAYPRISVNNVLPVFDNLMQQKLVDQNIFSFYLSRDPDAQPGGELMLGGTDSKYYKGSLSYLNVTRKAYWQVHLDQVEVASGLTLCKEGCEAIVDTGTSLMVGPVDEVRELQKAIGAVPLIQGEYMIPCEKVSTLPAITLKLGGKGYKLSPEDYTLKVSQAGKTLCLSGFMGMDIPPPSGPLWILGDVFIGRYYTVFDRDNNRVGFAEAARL

For the molecule `COC(=O)[C@H]1CNC[C@@H](N(CC(C)C)C(=O)c2cnc(C(C)(C)C)nc2NCc2ccco2)C1` (racemic), the IC50 at Renin [1] was determined as 0.44 nM; against Renin [2], 1.4 nM.
As to `COCCCCn1c(C(=O)N(CC(C)C)[C@@H]2CNC[C@H](C(=O)N3CCOCC3)C2)nc2ccccc21` [IMARIKIREN HYDROCHLORIDE], the IC50 (against Cathepsin D; in [6]) was over 10000 nM throughout. Further, the outcome in the data set with Rattus norvegicus [3], in the data set on Rattus norvegicus [4] and in the data set with Rattus norvegicus [7] was Active. Moreover, the Activity result in the data set on Rattus norvegicus [5] was “Dose-dependent effect”.
Regarding `COC(=O)[C@H]1CNC[C@@H](N(CC(C)C)C(=O)c2cnc(C(C)(C)C)nc2NCc2ccco2)C1`, the concentration for half-maximal inhibition (IC50) is 0.039 nM on Renin [1] and 0.35 nM at Renin [2].
In the case of `COCCCNc1nc(C(C)(C)C)ncc1C(=O)N(CC(C)C)[C@@H]1CNC[C@H](C(=O)OC)C1`, the IC50 was found to be 2.6 nM at Renin [1] and 5.2 nM at Renin [2].
In the case of `CC(C)CN(C(=O)c1cnc(C(C)(C)C)nc1NCc1ccco1)[C@H]1CCCNC1`, the half-maximal inhibitory concentration (IC50) at Renin [1] is 0.58 nM; at Renin [2] it was 4.6 nM.
Taken in the same sequence, the figures for `COC(=O)[C@@H]1CNC[C@H](N(CC(C)C)C(=O)c2cnc(C(C)(C)C)nc2NCc2ccco2)C1` were 1.2 nM and over 10 nM.
In [8], `COCCCNc1nc(C(C)(C)C)ncc1C(=O)N(CC(C)C)[C@@H]1CNC[C@H](C(=O)N2CCOCC2)C1` displayed an F of under 1%. In [9], this molecule returned a CL of 92.32 mL/min/kg.
On to `COCCCOc1cc(C[C@@H](C[C@H](N)[C@@H](O)C[C@H](C(=O)NCC(C)(C)C(N)=O)C(C)C)C(C)C)ccc1OC`, for which the result in the data set on Rattus norvegicus [10] and in the data set on Rattus norvegicus [11] was Active.
Take `COC(=O)[C@@H]1CNC[C@@H](N(CC(C)C)C(=O)c2cnc(C(C)(C)C)nc2NCc2ccco2)C1` (relative stereo): the values for the IC50 at Renin [1] and at Renin [2] were 3.3 nM and 10 nM, respectively.
As for `COCCCNc1nc(C(C)(C)C)ncc1C(=O)N(CC(C)C)[C@@H]1CNC[C@H](C(N)=O)C1`, the concentration for half-maximal inhibition (IC50) on Renin [1] was determined as 1.4 nM; on Renin [2], 4.5 nM.
For `CCCCCCc1nc(C(C)(C)C)ncc1C(=O)N(CC(C)C)[C@@H]1CNC[C@H](C(=O)N2CCOCC2)C1`, the F in data set [8] came to 5%. Besides, the CL in data set [9] amounted to 40.12 mL/min/kg. The AUC in [12] amounted to 20.9 ng·h/mL.

By IC50 is commonly meant the concentration at which inhibition is half-maximal. One may read the AUC as the area under the concentration-time curve, a measure of exposure. A high value points to high exposure.
